Experimental data published in ChEMBL document CHEMBL1765030, “Discovery and preclinical evaluation of a novel class of cytotoxic propynoic acid carbamoyl methyl amides (PACMAs)” (J Med Chem, 2011).
The source made the active and inactive calls. The calls are words filed in the database; no cut-off is given here.

Experiments:
[1] = Octanol-water distribution coefficient, log P of the compound; assay type: physicochemical
MDA-MB-435 [2] = experiment: Induction of apoptosis in human MDA-MB-435 cells assessed as apoptotic cells at 10 uM after 24 hrs using by annexin V and propidium iodide staining by flow cytometry relative to control; assay type: functional
In short: (§1)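 Treatment was 10 μM for 24 and 48 h, with an untreated 48 h control run in parallel. Floating and adherent cells were pooled and stained with annexin V-FITC/propidium iodide, then read by flow cytometry (FITC and PE channels). Quadrants: annexin−/PI− viable; annexin+/PI− early apoptotic; annexin+/PI+ late apoptotic; lower right necrotic/debris.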

MDA-MB-435 [3] = experiment: Induction of apoptosis in human MDA-MB-435 cells assessed as pre-necrotic cells at 10 uM after 24 hrs using by annexin V and propidium iodide staining by flow cytometry relative to control; assay type: functional; in short: as §1
Mus musculus [4] = experiment: Toxicity in human MDA-MB-435 cells xenografted athymic nude mouse assessed as histological changes in organ at 10 mg/kg, ip for 9 days followed by 20 mg/kg, ip for 5 days followed by 40 mg/kg, ip for 12 days; assay type: organism-based; settings: in vivo
HT-29 = experiment: Cytotoxicity against human HT-29 cells after 72 hrs by MTT assay; assay type: functional, cell-based; settings: HT-29, 72 h
In short: (§2)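 Cells were attached overnight, then continuously exposed to drug for 72 h. MTT (0.5 mg/mL final) was added for 4 h at 37 °C, formazan dissolved in DMSO, and A570 read; all in triplicate. IC50 came from log(concentration) vs % cells killed. Media: RPMI-1640 for HT29, HCT116 p53+/+ and p53−/−, and HEY; DMEM for MDA-MB-435 and UMUC3; all with 10% FBS, 37 °C, 5% CO₂.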

HCT-116 [5] = experiment: Cytotoxicity against human HCT116 cells […] after 72 hrs by MTT assay; assay type: functional, cell-based; settings: HCT-116, 72 h; in short: as §2
UMUC3 = experiment: Cytotoxicity against human UM-UC-3 cells after 72 hrs by MTT assay; assay type: functional, cell-based; settings: UMUC3, 72 h; in short: as §2
MDA-MB-435 [6] = experiment: Induction of apoptosis in human MDA-MB-435 cells assessed as necrotic cells at 10 uM after 48 hrs using by annexin V and propidium iodide staining by flow cytometry relative to control; assay type: functional; in short: as §1
MDA-MB-435 [7] = experiment: Cytotoxicity against human MDA-MB-435 cells at 1 uM after 24 hrs using crystal violet staining by colony formation assay; assay type: functional, cell-based
In short: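 Cells were plated at 1000 per well, attached overnight, and exposed to 1 μM for 24 h. They were then washed and grown in fresh medium for 8–10 days until colonies formed, fixed in 1% glutaraldehyde for 30 min, and stained with 2% crystal violet for 30 min. Vehicle was DMSO.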

MDA-MB-435 [8] = experiment: Cytotoxicity against human MDA-MB-435 cells after 72 hrs by MTT assay; assay type: functional, cell-based; settings: MDA-MB-435, 72 h; in short: as §2
5637 = experiment: Cytotoxicity against human 5637 cells after 72 hrs by MTT assay; assay type: functional, cell-based; settings: Homo sapiens, 5637, 72 h
HEY = experiment: Cytotoxicity against human HEY cells after 72 hrs by MTT assay; assay type: functional, cell-based; in short: as §2
MDA-MB-435 [9] = experiment: Induction of apoptosis in human MDA-MB-435 cells assessed as pre-necrotic cells at 10 uM after 48 hrs using by annexin V and propidium iodide staining by flow cytometry relative to control; assay type: functional; in short: as §1
MDA-MB-435 [10] = experiment: Increase of mitochondrial superoxide accumulation in human MDA-MB-435 cells at IC50 to 3 times IC50 after 24 hrs by flow cytometry; assay type: functional, cell-based
In short: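 Cells were drug-treated at two concentrations for 24 h, then loaded with 5 μM MitoSOX Red for 10 min at 37 °C and washed three times in HBSS. Cells were either viewed by fluorescence microscopy or trypsinized, washed twice in HBSS and read by flow cytometry; untreated cells served as control.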

MDA-MB-435 [11] = experiment: Induction of apoptosis in human MDA-MB-435 cells assessed as necrotic cells at 10 uM after 24 hrs using by annexin V and propidium iodide staining by flow cytometry relative to control; assay type: functional; in short: as §1
Mus musculus [12] = experiment: Toxicity in human MDA-MB-435 cells xenografted athymic nude mouse assessed as change in doy weight at 10 mg/kg, ip for 9 days followed by 20 mg/kg, ip for 5 days followed by 40 mg/kg, ip for 12 days; assay type: organism-based; settings: in vivo
In short: (§3)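 Athymic nude mice were inoculated s.c. on the rear flank with 1.5 × 10⁶ log-phase MDA-MB-435 cells. At ~100 mm³ average tumor volume, mice were randomized (n = 8) to vehicle (10% DMSO/90% sesame oil) or drug, given i.p. once daily, dosed by group mean body weight. Caliper tumor measurements were taken twice weekly, volume = d²×D/2; mice were followed 17 days after dosing ended, with body weight monitored.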

MDA-MB-435 [13] = experiment: Induction of apoptosis in human MDA-MB-435 cells assessed as viable cells at 10 uM after 48 hrs using by annexin V and propidium iodide staining by flow cytometry relative to control; assay type: functional; settings: MDA-MB-435, 48 h, read-out: Activity; in short: as §1
MDA-MB-435 [14] = experiment: Induction of apoptosis in human MDA-MB-435 cells assessed as apoptotic cells at 10 uM after 48 hrs using by annexin V and propidium iodide staining by flow cytometry relative to control; assay type: functional; in short: as §1
MDA-MB-435 [15] = experiment: Induction of apoptosis in human MDA-MB-435 cells assessed as viable cells at 10 uM after 24 hrs using by annexin V and propidium iodide staining by flow cytometry relative to control; assay type: functional; settings: MDA-MB-435, 24 h, read-out: Activity; in short: as §1
NCI/ADR-RES = experiment: Cytotoxicity against human NCI/ADR-RES cells after 72 hrs by MTT assay; assay type: functional, cell-based
HCT-116 [16] = experiment: Cytotoxicity against p53 deficient human HCT116 cells […] after 72 hrs by MTT assay; assay type: functional, cell-based; settings: HCT-116, 72 h; in short: as §2
MDA-MB-435 [17] = experiment: Antitumor activity against human MDA-MB-435 cells xenografted in athymic nude mouse assessed as reduction of tumor burden at 10 mg/kg, ip for 9 days followed by 20 mg/kg, ip for 5 days followed by 40 mg/kg, ip for 12 days; assay type: functional, organism-based; in short: as §3
MDA-MB-435 [18] = experiment: Cell cycle arrest in human MDA-MB-435 cells assessed as accumulation at G2/M phase at 5 uM after 24 hrs using propidium iodide staining by flow cytometry (reference value: 9%); assay type: functional
MDA-MB-435 [19] = experiment: Cell cycle arrest in human MDA-MB-435 cells assessed as accumulation at G0/G1 phase at 5 uM after 24 hrs using propidium iodide staining by flow cytometry (reference value: 50%); assay type: functional
MDA-MB-435 [20] = experiment: Cell cycle arrest in human MDA-MB-435 cells assessed as accumulation at G0/G1 phase at 5 uM after 12 hrs using propidium iodide staining by flow cytometry (reference value: 50%); assay type: functional
MDA-MB-435 [21] = experiment: Cell cycle arrest in human MDA-MB-435 cells assessed as accumulation at G0/G1 phase at 5 uM after 6 hrs using propidium iodide staining by flow cytometry (reference value: 50%); assay type: functional
MDA-MB-435 [22] = experiment: Cell cycle arrest in human MDA-MB-435 cells assessed as accumulation at G2/M phase at 5 uM after 12 hrs using propidium iodide staining by flow cytometry (reference value: 9%); assay type: functional
MDA-MB-435 [23] = experiment: Cell cycle arrest in human MDA-MB-435 cells assessed as accumulation at S phase at 5 uM after 12 hrs using propidium iodide staining by flow cytometry (reference value: 41%); assay type: functional
[24] = Elimination rate constant in mouse at 24 mg/kg, ip; assay type: ADME, organism-based; design: dose 24 mg/kg, route intraperitoneal; settings: in vivo
In short: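 Mice received a single 24 mg/kg i.p. injection, with two mice per time point. Blood was drawn into heparinized syringes at set times between 0.5 and 24 h, and plasma was separated by centrifugation and stored at −80 °C. Plasma drug was quantified by validated LC-MS (lowest quantification level 1 ng/mL), and parameters were derived by noncompartmental analysis.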

MDA-MB-435 [25] = experiment: Cell cycle arrest in human MDA-MB-435 cells assessed as accumulation at S phase at 5 uM after 6 hrs using propidium iodide staining by flow cytometry (reference value: 41%); assay type: functional
MDA-MB-435 [26] = experiment: Cell cycle arrest in human MDA-MB-435 cells assessed as accumulation at S phase at 5 uM after 24 hrs using propidium iodide staining by flow cytometry (reference value: 41%); assay type: functional
MDA-MB-435 [27] = experiment: Cell cycle arrest in human MDA-MB-435 cells assessed as accumulation at G2/M phase at 5 uM after 6 hrs using propidium iodide staining by flow cytometry (reference value: 9%); assay type: functional
MDA-MB-435 [28] = experiment: Induction of apoptosis in human MDA-MB-435 cells assessed as decrease of caspase 9 protein expression at 1 uM after 24 to 72 hrs by Western blotting relative to control; assay type: functional
In short: (§4)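 Cells were treated with 1 μM for 24–72 h and lysed in 50 mM Tris-HCl pH 7.5, 150 mM NaCl, 1% NP-40. Equal protein (BCA) was run on 10% tris-glycine SDS-PAGE and blotted to nitrocellulose. Membranes were blocked in 5% BSA/PBS for 1 h, probed overnight at 4 °C with anti-p53 or anti-caspase-9 (plus tubulin/GAPDH antibodies), and detected by HRP secondary with ECL imaging.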

MDA-MB-435 [29] = experiment: Induction of apoptosis in human MDA-MB-435 cells assessed as up-regulation of p53 protein expression at 1 uM after 24 to 72 hrs by Western blotting; assay type: functional, cell-based; in short: as §4

C#CC(=O)N(c1cccc(C(F)(F)F)c1)C(C(=O)NC1CCCC1)c1cccc(OC)c1 (configuration not stated)
logP [1]: 3.7
Activity (MDA-MB-435 [2]): 1%
Activity (MDA-MB-435 [3]): 2%
Activity (Mus musculus [4]): Non-toxic
IC50 (HT-29): 7.2 µM
IC50 (HCT-116 [5]): > 10 µM
IC50 (UMUC3): > 20 µM
Activity (MDA-MB-435 [6]): 37%
Activity (MDA-MB-435 [7]): Active
IC50 (MDA-MB-435 [8]): 6.3 µM
IC50 5637: 600 nM
IC50 (HEY): 5.2 µM
Activity (MDA-MB-435 [9]): 10%
Activity (MDA-MB-435 [10]): Active
Activity (MDA-MB-435 [11]): 4%
Activity (Mus musculus [12]): 29 g
viability at 10 µM (MDA-MB-435 [13]): 52%
Activity (MDA-MB-435 [14]): 1%
viability at 10 µM (MDA-MB-435 [15]): 93%
IC50 (NCI/ADR-RES): 200 nM
IC50 (HCT-116 [16]): 8.8 µM
Activity (MDA-MB-435 [17]): Active

C#CC(=O)N(c1ccc(-n2cnnn2)c(C)c1)C(C(=O)NC1CCCC1)c1ccccc1F (configuration not stated)
Activity (MDA-MB-435 [18]): 16%
Activity (MDA-MB-435 [19]): 33%
logP [1]: 3.91
Activity (MDA-MB-435 [2]): 1%
Activity (MDA-MB-435 [3]): 6%
IC50 (HT-29): 1.8 µM
IC50 (HCT-116 [5]): 6.3 µM
Activity (MDA-MB-435 [20]): 36%
IC50 (UMUC3): 6.3 µM
Activity (MDA-MB-435 [6]): 62%
Activity (MDA-MB-435 [7]): Active
IC50 (MDA-MB-435 [8]): 1.4 µM
Activity (MDA-MB-435 [21]): 40%
Activity (MDA-MB-435 [22]): 13%
IC50 5637: 700 nM
IC50 (HEY): 1.5 µM
Activity (MDA-MB-435 [9]): 24%
Activity (MDA-MB-435 [10]): Active
Activity (MDA-MB-435 [11]): 27%
Activity (MDA-MB-435 [23]): 51%
k el [24]: 5.72e-05 s⁻¹
viability at 10 µM (MDA-MB-435 [13]): 11%
Activity (MDA-MB-435 [14]): 3%
Activity (MDA-MB-435 [25]): 51%
viability at 10 µM (MDA-MB-435 [15]): 66%
Activity (MDA-MB-435 [26]): 51%
IC50 (NCI/ADR-RES): 1000 nM
IC50 (HCT-116 [16]): 5.5 µM
Activity (MDA-MB-435 [27]): 9%

C#CC(=O)N(c1cc(OC)cc(OC)c1)C(C(=O)NC1CCCCC1)c1ccc(OC)cc1 (configuration not stated)
logP [1]: 2.54
Activity (MDA-MB-435 [2]): 1%
Activity (MDA-MB-435 [3]): 2%
IC50 (HT-29): 6.3 µM
IC50 (HCT-116 [5]): 12.5 µM
IC50 (UMUC3): > 20 µM
Activity (MDA-MB-435 [6]): 35%
Activity (MDA-MB-435 [7]): Active
IC50 (MDA-MB-435 [8]): 5.4 µM
fold change (FC) (MDA-MB-435 [28]): 2
IC50 5637: 2200 nM
IC50 (HEY): 4.4 µM
Activity (MDA-MB-435 [9]): 9%
Activity (MDA-MB-435 [10]): Active
Activity (MDA-MB-435 [11]): 2%
Activity (MDA-MB-435 [29]): Active
viability at 10 µM (MDA-MB-435 [13]): 53%
Activity (MDA-MB-435 [14]): 3%
viability at 10 µM (MDA-MB-435 [15]): 95%
IC50 (NCI/ADR-RES): 300 nM
IC50 (HCT-116 [16]): 11 µM
